Activity calls are given as the source filed them.
Key:
[1] = organism: Cavia porcellus; assay: Induction of positive inotropic activity in guinea pig atrium assessed as atrial contractility up to 10^-4 M; assay type: functional, tissue-based; details: Cardiac atrium
Procedure, shortened: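 Left auricle from guinea pig in Krebs-Henseleit solution, 32 °C, gassed with O2 containing 5% CO2, resting tension about 1 g. Paced by rectangular pulses (10 ms, 100/min) at 20% above threshold voltage. Change in isometric contraction calculated relative to control atria.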

[2] = organism: Cavia porcellus; assay: Inhibition of Na+/K+ ATPase-mediated phosphohydrolase activity in guinea pig myocardium up to 10^-4 M after 30 mins; assay type: tissue-based
Procedure, shortened: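 Crude membrane preparation from guinea pig myocardium, holding both (Na+,K+)ATPase and Mg2+-ATPase. Incubated 37 °C, 30 min; substrate consumption under 15% without drug. Activity measured as inorganic phosphate liberated per mg protein per hour. Na+,K+ component taken as total minus Mg2+-ATPase activity, the latter measured without Na+ and K+. Drug range 10^-8–10^-4 M, duplicates.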

inhibition [2] | Compound | Activity [1]
inactive | C[C@]12CC[C@H]3[C@@H](CCC4=C[C@@H](O)CC[C@@]43C)[C@@H]1CC[C@@H]2/C=C\C#N | inactive
inactive | C[C@]12CC[C@H](O)C[C@H]1CC[C@@H]1[C@@H]2CC[C@]2(C)[C@@H](/C=C\C#N)CC[C@@H]12 | inactive
inactive | C[C@]12CC[C@@H](O)C[C@H]1CC[C@@H]1[C@@H]2CC[C@]2(C)[C@@H](/C=C\C#N)CC[C@@H]12 | inactive
inactive | C[C@]12CC[C@H](O)C[C@@H]1CC[C@@H]1[C@@H]2CC[C@]2(C)[C@@H](/C=C\C#N)CC[C@@H]12 | inactive
inactive | C[C@]12CC[C@H](O)C[C@H]1CC[C@@H]1[C@@H]2CC[C@]2(C)[C@@H](/C=C/C#N)CC[C@@H]12 | inactive
inactive | COC(=O)/C=C/[C@H]1CC[C@H]2[C@@H]3CC[C@@H]4C[C@@H](O)CC[C@]4(C)[C@H]3CC[C@]12C | inactive
inactive | COC(=O)/C=C/[C@H]1CC[C@H]2[C@@H]3CC[C@@H]4C[C@H](O)CC[C@]4(C)[C@H]3CC[C@]12C | inactive
inactive | C[C@]12CC[C@H](O)C[C@@H]1CC[C@@H]1[C@@H]2CC[C@]2(C)[C@@H](/C=C/C#N)CC[C@@H]12 | inactive
inactive | C[C@]12CC[C@@H](O)C[C@H]1CC[C@@H]1[C@@H]2CC[C@]2(C)[C@@H](/C=C/C#N)CC[C@@H]12 | inactive
inactive | COC(=O)/C=C/[C@H]1CC[C@H]2[C@@H]3CC[C@H]4C[C@@H](O)CC[C@]4(C)[C@H]3CC[C@]12C | inactive
inactive | C[C@]12CC[C@H]3[C@@H](CCC4=C[C@@H](O)CC[C@@]43C)[C@@H]1CC[C@@H]2/C=C/C#N | inactive
inactive | COC(=O)/C=C/[C@H]1CC[C@H]2[C@@H]3CCC4=C[C@@H](O)CC[C@]4(C)[C@H]3CC[C@]12C | inactive

— ChEMBL document CHEMBL3228034, “Cardenolide analogues. 9. Synthesis and biological activity of 17beta-carbomethoxyethylene and 17beta-cyanoethylene 14alpha-H steroids” (J Med Chem, 1979)
